Source: EPA's CvTdb concentration-time database

What was measured:
Rat [1] = test: concentration in brain after dosing; settings: 0.5 h; dosed: Fluorotelomer alcohol 8+2; 80 mg/kg; oral; Female; Harlan Sprague Dawley
Rat [2] = test: concentration in brain after dosing; settings: 1 h; dosed: Fluorotelomer alcohol 8+2; 24 mg/kg; oral; Male; Harlan Sprague Dawley
Rat [3] = test: concentration in kidney after dosing; settings: 6 h; dosed: Fluorotelomer alcohol 8+2; 24 mg/kg; oral; Male; Harlan Sprague Dawley
Rat [4] = test: concentration in plasma after dosing; settings: 1.5 h; dosed: Primidone; 80 mg/kg; oral; Male; F344
Rat [5] = test: concentration in plasma after dosing; settings: 12 h; dosed: Primidone; 130 mg/kg; oral; Female; F344
Rat [6] = test: concentration in brain after dosing; settings: 1848 h; dosed: Perfluorodecanoic acid; 10 mg/kg; oral; Female; Harlan Sprague Dawley
Rat [7] = test: concentration in plasma after dosing; settings: dosed: Perfluorodecanoic acid, 2 mg/kg, oral, Male, Harlan Sprague Dawley
Rat [8] = test: concentration in plasma after dosing; settings: dosed: Perfluorodecanoic acid, 2 mg/kg, iv, Male, F344
Rat [9] = test: concentration in kidney after dosing; settings: 1 h; dosed: Perfluorodecanoic acid; 10 mg/kg; oral; Female; Harlan Sprague Dawley
Rat [10] = test: concentration in thymus after dosing; settings: 2 h; dosed: Bis 2-Chloroethoxy Methane; 20 mg/kg; iv; Male; F344
Rat [11] = test: concentration in plasma after dosing; settings: 3 h; dosed: Bis 2-Chloroethoxy Methane; 20 mg/kg; iv; Male; F344
Rat [12] = test: concentration in plasma after dosing; settings: 3 h; dosed: Bis 2-Chloroethoxy Methane; 20 mg/kg; iv; Female; F344
Rat [13] = test: concentration in thymus after dosing; settings: 1 h; dosed: Bis 2-Chloroethoxy Methane; 20 mg/kg; iv; Female; F344
human [14] = test: concentration in plasma after dosing; negative times count back from the end of exposure; settings: dosed: trichloroethylene, 100 ppm, inhalation, duration: 4 hr, person
In short: (§1)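 Points were largely digitised from plot screenshots with WebPlotDigitizer or otherwise copied from tables, and they remain in the units each source reported. They come from published in vivo toxicokinetic studies and two structured collections. Sampling and analytical methods follow each source and were often not reported.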

Rat [15] = test: concentration in plasma after dosing; settings: dosed: Wyeth-14643, 2.0 mg/kg, oral, Male, Sprague-Dawley
Rat [16] = test: concentration in plasma after dosing; settings: dosed: Wyeth-14643, 5.0 mg/kg, oral, Male, Sprague-Dawley
Rat [17] = test: concentration in plasma after dosing; settings: dosed: Wyeth-14643, 1.0 mg/kg, oral, Male, Sprague-Dawley
Rat [18] = test: concentration in plasma after dosing; settings: 2 h; dosed: Wyeth-14643; 2.0 mg/kg; iv; Male; Sprague-Dawley
Rat [19] = test: concentration in liver after dosing; settings: 20 min; dosed: Thiodiglycolic Acid; 20 mg/kg; iv; Female; F344
Rat [20] = test: concentration in thymus after dosing; settings: 1 h; dosed: Thiodiglycolic Acid; 20 mg/kg; iv; Female; Harlan Sprague Dawley
Rat [21] = test: concentration in plasma after dosing; settings: 3 h; dosed: Thiodiglycolic Acid; 20 mg/kg; iv; Female; Harlan Sprague Dawley
Rat [22] = test: concentration in thymus after dosing; settings: 3 h; dosed: Thiodiglycolic Acid; 20 mg/kg; iv; Female; Harlan Sprague Dawley
Rat [23] = test: concentration in thymus after dosing; settings: 1 h; dosed: Thiodiglycolic Acid; 20 mg/kg; iv; Male; Harlan Sprague Dawley
Rat [24] = test: concentration in thymus after dosing; settings: 40 min; dosed: Thiodiglycolic Acid; 20 mg/kg; iv; Female; Harlan Sprague Dawley
Rat [25] = test: concentration in plasma after dosing; settings: 6 h; dosed: Di-n-butyl phthalate; 50 mg/kg; oral; Male; Sprague-Dawley
Rat [26] = test: concentration in plasma after dosing; settings: 20 min; dosed: Di-n-butyl phthalate; 20 mg/kg; iv; Male; Sprague-Dawley
human [27] = settings: dosed: trichloroethylene, 100 ppm, inhalation, duration: 4 hr, person
In short: as §1

## OCCC(F)(F)C(F)(F)C(F)(F)C(F)(F)C(F)(F)C(F)(F)C(F)(F)C(F)(F)F [Fluorotelomer alcohol 8+2]
Rat [1]
  concentration in brain: 4390 ng/g
Rat [2]
  concentration in brain: 2020 ng/g
Rat [3]
  concentration in kidney: 271 ng/g

## CCC1(c2ccccc2)C(=O)NC(=O)NC1=O [Phenobarbital]
Rat [4]
  concentration in plasma: 3100 ng/mL
Rat [5]
  concentration in plasma: 8210 ng/mL

## O=C(O)C(F)(F)C(F)(F)C(F)(F)C(F)(F)C(F)(F)C(F)(F)C(F)(F)C(F)(F)C(F)(F)F [Perfluorodecanoic acid]
Rat [6]
  concentration in brain: 752 ng/g
Rat [7]; 0.5 h
  concentration in plasma: 1690 ng/mL
Rat [7]; 24 h
  concentration in plasma: 6460 ng/mL
Rat [7]; 1848 h
  concentration in plasma: 968 ng/mL
Rat [8]; 12 h
  concentration in plasma: 4670 ng/mL
Rat [8]; 1200 h
  concentration in plasma: 1400 ng/mL
Rat [9]
  concentration in kidney: 20600 ng/g

## ClCCOCOCCCl [Bis 2-Chloroethoxy Methane]
Rat [10]
  concentration in thymus: 478 ng/g
Rat [11]
  concentration in plasma: 90.6 ng/mL
Rat [12]
  concentration in plasma: 65.2 ng/mL
Rat [13]
  concentration in thymus: 3420 ng/g

## O=C(O)C(Cl)Cl [dichloroacetic acid]
Human [14]; 0 h
  concentration in plasma: 12 ng/mL
Human [14]; -2 h, during exposure
  concentration in plasma: 8 ng/mL
Human [14]; -3 h, during exposure
  concentration in plasma: 6 ng/mL

## Cc1cccc(Nc2cc(Cl)nc(SCC(=O)O)n2)c1C
Rat [15]; 1 h
  concentration in plasma: 513 ng/mL
Rat [15]; 6 h
  concentration in plasma: 169 ng/mL
Rat [16]; 5 min
  concentration in plasma: 1330 ng/mL
Rat [16]; 8 h
  concentration in plasma: 155 ng/mL
Rat [17]; 0.25 h
  concentration in plasma: 397 ng/mL
Rat [17]; 4 h
  concentration in plasma: 308 ng/mL
Rat [18]
  concentration in plasma: 670 ng/mL

## O=C(O)CSCC(=O)O [Thiodiglycolic Acid]
Rat [19]
  concentration in liver: 174000 ng/g
Rat [20]
  concentration in thymus: 3010 ng/g
Rat [21]
  concentration in plasma: 510 ng/mL
Rat [22]
  concentration in thymus: 2120 ng/g
Rat [23]
  concentration in thymus: 1900 ng/g
Rat [24]
  concentration in thymus: 3380 ng/g

## CCCCOC(=O)c1ccccc1C(=O)O [Mono-n-butyl phthalate]
Rat [25]
  concentration in plasma: 2060 ng/mL
Rat [26]
  concentration in plasma: 21800 ng/mL

## O=C(O)C(Cl)(Cl)Cl [trichloroacetic acid]
Human [27]; 1 h
  amount in urine after dosing: 0.21 mg
Human [27]; 2 h
  amount in urine after dosing: 0.25 mg
Human [27]; 4 h
  amount in urine after dosing: 0.57 mg
Human [27]; 8 h
  amount in urine after dosing: 2.37 mg
Human [27]; 12 h
  amount in urine after dosing: 1.32 mg
Human [27]; 16 h
  amount in urine after dosing: 0.93 mg
Human [27]; 24 h
  amount in urine after dosing: 2.15 mg
Human [27]; 36 h
  amount in urine after dosing: 4.32 mg
Human [27]; 48 h
  amount in urine after dosing: 8.17 mg
Human [27]; 60 h
  amount in urine after dosing: 7.79 mg
Human [27]; 72 h
  amount in urine after dosing: 7.83 mg
Human [27]; 84 h
  amount in urine after dosing: 6.95 mg
Human [27]; 96 h
  amount in urine after dosing: 4.34 mg
Human [27]; 108 h
  amount in urine after dosing: 4.56 mg
Human [27]; 120 h
  amount in urine after dosing: 3.32 mg
Human [27]; 132 h
  amount in urine after dosing: 3.23 mg
Human [27]; 144 h
  amount in urine after dosing: 4 mg
Human [27]; 156 h
  amount in urine after dosing: 2.44 mg
Human [27]; 168 h
  amount in urine after dosing: 1.44 mg
Human [27]; 180 h
  amount in urine after dosing: 2.55 mg
